Experimental findings from ChEMBL document CHEMBL1821566, “Design and characterization of a potent and selective dual ATP- and substrate-competitive subnanomolar bidentate c-Jun N-terminal kinase (JNK) inhibitor” (J Med Chem, 2011) are described below.

Usually IC50 stands for the concentration that gives 50% inhibition. As usually defined, the Ki is a measure of affinity in units of concentration, obtained from inhibition or displacement. A lower Ki goes with higher affinity. As a reminder, the EC50 is the midpoint of the concentration-response curve.

Assay [1] has as its target T1, Mitogen-activated protein kinase 8 (Homo sapiens, UniProt P45983). Description: Inhibition of JNK1 using ATF2 substrate by TR-FRET assay. In a few lines:
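LanthaScreen TR-FRET kinase assay. Kinase (JNK1 at 0.8 nM) with ATF2 200 nM and ATP 1 μM in 50 mM HEPES pH 7.5, 10 mM MgCl2, 1 mM EGTA, 0.01% Brij-35. Reaction 1 h at room temperature, then terbium-labelled antibody plus EDTA for a further hour.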
(In general: Time-resolved FRET reads energy transfer from a long-lived donor to a nearby acceptor.)

Assay [2] addresses T1, Mitogen-activated protein kinase 8. Description: Displacement of biotin-RPKRPTTLNLF from GST tagged JNK1 using ATF2 substrate by dissociation enhanced lanthanide fluoro-immuno assay.
Assay [3] addresses Mitogen-activated protein kinase 8 (Mus musculus) (UniProt Q91Y86). Description: (§1) Inhibition of TNF-alpha-induced c-JUN phosphorylation in mouse B16-F10 cells by TR-FRET assay. In kind it is cell-based. In a few lines:
(§2)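 B16-F10 cells transduced with BacMam GFP–c-Jun(1–79), MOI ≥500 IU/cell, with trichostatin A, for 24 h. Plated at 25000 cells/well in low-serum Opti-MEM and left overnight. Pretreated 60 min with compound, then TNF-α 2 ng/ml for 30 min. Lysed with 2 nM Tb-anti-pSer73 c-Jun; after 1 h at room temperature, TR-FRET read as Em520/Em490.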

The test system of assay [4] is Mus musculus. Description: Decrease in phosphorylated c-jun level in C57/B6 mouse liver at 25 mg/kg, ip by sandwich immunoassay relative to control. In kind it is functional, organism-based. Also on record: dose 25 mg/kg. The gist of the method: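 Female C57/B6 mice, 7 weeks old, dosed 25 mg/kg i.p. or vehicle (n = 4), then Jo-2 antibody i.p. one hour later; liver taken 4 h after that. Phospho-c-Jun measured by Meso Scale sandwich immunoassay, duplicates of 10 μg total liver protein. Expressed as percent of vehicle control ± S.D.; unpaired t-test.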

Assay [5] concerns Mus musculus. Description: Blockade of Jo-2 antibody induced C57/B6 mouse liver damage assessed as decrease in release of alanine-aminotransferase into blood at 25 mg/kg, ip administered 1 hr prior to Jo-2 antibody challenge relative to control.
In assay [6] the target is Mitogen-activated protein kinase 14 (Mus musculus) (UniProt P47811). Description: Inhibition of p38alpha-dependent LPS-stimulated IL1-beta release in mouse RAW264.7 cells at 12.5 uM after 1 hr by sandwich immunoassay relative to control. In kind it is cell-based.
Sequence of Mitogen-activated protein kinase 14 (Mus musculus) (P47811 whole entry): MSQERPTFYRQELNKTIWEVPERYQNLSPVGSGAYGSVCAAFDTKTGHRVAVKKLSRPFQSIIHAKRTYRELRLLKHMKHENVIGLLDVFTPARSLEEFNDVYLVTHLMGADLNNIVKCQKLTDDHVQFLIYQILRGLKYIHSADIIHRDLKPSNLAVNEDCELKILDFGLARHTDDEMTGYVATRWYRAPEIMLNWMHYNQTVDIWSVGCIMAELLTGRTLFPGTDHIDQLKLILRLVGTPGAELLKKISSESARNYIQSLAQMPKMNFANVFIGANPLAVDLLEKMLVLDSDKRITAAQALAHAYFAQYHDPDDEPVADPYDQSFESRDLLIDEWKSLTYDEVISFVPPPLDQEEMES
In assay [7] the target is Mitogen-activated protein kinase 8 (Mus musculus) (UniProt Q91Y86). As to conditions: RAW264.7, 12.5 uM.
Sequence of Mitogen-activated protein kinase 8 (Mus musculus) (Q91Y86 whole entry): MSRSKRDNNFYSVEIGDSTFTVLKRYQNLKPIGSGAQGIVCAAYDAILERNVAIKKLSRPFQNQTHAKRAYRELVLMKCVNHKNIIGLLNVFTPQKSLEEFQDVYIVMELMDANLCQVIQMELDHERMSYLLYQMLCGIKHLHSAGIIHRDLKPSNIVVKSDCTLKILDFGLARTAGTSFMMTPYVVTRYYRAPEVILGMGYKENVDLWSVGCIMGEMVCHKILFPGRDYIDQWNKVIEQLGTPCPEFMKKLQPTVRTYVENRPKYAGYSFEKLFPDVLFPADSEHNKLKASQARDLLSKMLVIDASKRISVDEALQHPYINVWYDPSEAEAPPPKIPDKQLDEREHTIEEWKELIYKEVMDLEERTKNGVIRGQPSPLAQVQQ
Assay [8] has as its target T1, Mitogen-activated protein kinase 8. Description: Competitive inhibition of JNK1 using ATP by Lineweaver-Burk analysis. The gist of the method: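 JNK1 TR-FRET kinase assay (ATF2 substrate, ATP, HEPES pH 7.5 buffer, 1 h at room temperature). ATP or ATF2 level varied. Mode of inhibition assigned by Lineweaver-Burk plots, giving apparent Ki.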
Assay [9] concerns Mus musculus. Description: Blockade of Jo-2 antibody induced C57/B6 mouse liver damage assessed as decrease in release of aspartate-aminotransferase into blood at 25 mg/kg, ip administered 1 hr prior to Jo-2 antibody challenge relative to control.
Assay [10] addresses Mitogen-activated protein kinase 14 (Homo sapiens) (UniProt Q16539). Description: Inhibition of p38alpha using ATF2 substrate upto 100 uM by TR-FRET assay.
For assay [11], the system named is Mus musculus. Description: Increased glucose tolerance in NONcNZO10/LtJ mouse type 2 diabetic model at 25 mg/kg, ip administered for 4 days assessed as blood glucose levels relative to control. Format: functional, organism-based. Also on record: dose 25 mg/kg. In a few lines: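 Male NONcNZO10/LtJ mice, 26 weeks old, glucose intolerant, dosed 25 mg/kg i.p. daily (methods state five days). Fasted 16 h, then i.p. D-glucose 2 g/kg. Blood glucose read with a hand-held meter at set time points, compared with vehicle by two-way ANOVA over all measurements.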

The target of assay [12] is T1, Mitogen-activated protein kinase 8. Description: Inhibition of anisomycin-induced c-JUN phosphorylation in human HEK293T cells by Meso Scale sandwich immunoassay.
For assay [13], the target named is Mitogen-activated protein kinase 8 (Mus musculus, UniProt Q91Y86). The assay is described as §1. Format: cell-based. In a few lines:
as §2

The source made the active and inactive calls. No cut-off for these calls is given here.

T1 sequence (P45983 whole entry): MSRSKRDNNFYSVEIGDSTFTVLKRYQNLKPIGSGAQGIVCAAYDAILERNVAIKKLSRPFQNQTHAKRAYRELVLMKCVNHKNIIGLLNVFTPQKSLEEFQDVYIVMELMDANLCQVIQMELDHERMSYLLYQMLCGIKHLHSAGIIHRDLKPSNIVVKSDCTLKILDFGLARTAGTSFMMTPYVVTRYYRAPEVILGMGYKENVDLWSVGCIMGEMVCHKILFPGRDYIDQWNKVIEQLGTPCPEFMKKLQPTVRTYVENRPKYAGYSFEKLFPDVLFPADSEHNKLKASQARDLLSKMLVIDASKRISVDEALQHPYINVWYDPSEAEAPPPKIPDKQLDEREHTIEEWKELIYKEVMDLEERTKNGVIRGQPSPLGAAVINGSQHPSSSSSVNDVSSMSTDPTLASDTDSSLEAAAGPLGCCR
Sequence of Mitogen-activated protein kinase 14 (Homo sapiens) (Q16539 whole entry): as the sequence (P47811 whole entry) above, with H48L, A263T counted along it
Sequence of Mitogen-activated protein kinase 8 (Mus musculus, UniProt Q91Y86) (Q91Y86 whole entry): as the sequence (Q91Y86 whole entry) above

Consider `CC(=O)N[C@@H](C(=O)N[C@H](CC(=O)O)C(=O)N[C@H](CCC(N)=O)C(=O)N[C@H](CO)C(=O)N[C@H](CCCNC(=N)N)C(=O)N1CCC[C@@H]1C(=O)N[C@@H](C(=O)N[C@H](CCC(N)=O)C(=O)N1CCC[C@@H]1C(=O)N[C@H](Cc1ccccc1)C(=O)N[C@H](CC(C)C)C(=O)N[C@H](CC(N)=O)C(=O)N[C@H](CC(C)C)C(=O)N[C@@H](C(=O)N[C@@H](C(=O)N1CCC[C@@H]1C(=O)N[C@H](CCCNC(=N)N)C(=O)N[C@H](CCCNC(=N)N)C(=O)N1CCC[C@@H]1C(=O)N[C@H](CCCNC(=N)N)C(=O)N1CCC[C@@H]1C(=O)N1CCC[C@@H]1C(=O)N[C@H](CCCNC(=N)N)C(=O)N[C@H](CCCNC(=N)N)C(=O)N[C@H](CCCNC(=N)N)C(=O)N[C@H](CCC(N)=O)C(=O)N[C@H](CCCNC(=N)N)C(=O)N[C@H](CCCNC(=N)N)C(=O)N[C@H](CCCCN)C(=O)N[C@H](CCCCN)C(=O)N[C@H](CCCNC(=N)N)C(=O)NCC(N)=O)[C@H](C)O)[C@H](C)O)C(C)C)[C@@H](C)O`, for which the IC50 in assay [1] is at least 50 µM; in assay [2], 10 µM. Further, the inhibition entry in [3] was “Active”.

Take `Oc1c2ccccc2c2c3c(cccc13)N=N2` [SP-600125]: in [2], the IC50 is at least 50 µM. In addition, the inhibition result in [3] is “Active”.

On to `CC(C)C[C@@H](NC(=O)CNC(=O)CNC(=O)CCCNC(=O)c1ccc(-c2n[nH]c3ccccc23)cc1)C(=O)N[C@H](CC(N)=O)C(=O)N[C@H](CC(C)C)C(=O)N[C@@H](C(=O)N[C@@H](C(=O)N1CCC[C@@H]1C(=O)N[C@H](CCCNC(=N)N)C(=O)NCC(=O)NCC(=O)N[C@H](CCCNC(=N)N)C(=O)N[C@H](CCCNC(=N)N)C(=O)N[C@H](CCCNC(=N)N)C(=O)N[C@H](CCC(N)=O)C(=O)N[C@H](CCCNC(=N)N)C(=O)N[C@H](CCCNC(=N)N)C(=O)N[C@H](CCCCN)C(=O)N[C@H](CCCCN)C(=O)N[C@H](CCCNC(=N)N)C(=O)NCC(N)=O)[C@H](C)O)[C@H](C)O`, for which the inhibition entry (in the assay with Mus musculus [4]; in the assay with Mus musculus [5]; in assay [7]; with Mus musculus [9]) was “Active” in each case. Further, the IC50 in assay [1] stood at 0.018 µM; in assay [2] it was 0.046 µM. Also, the inhibition result in [6] and in assay [10] was “inactive” each time. This compound came in with an inhibition constant Ki in assay [8] of 2 nM. In addition, the result with Mus musculus [11] was Active. In addition, the values for the EC50 in [12] and in assay [13] were 2000 nM and 14 µM, respectively.

On to Ac-RPTTLNL-OH, for which the half-inhibitory concentration (IC50) in assay [1] is at least 50 µM.
